Test results published in ChEMBL document CHEMBL4359831, “Chemoproteomics of an Indole-Based Quinone Epoxide Identifies Druggable Vulnerabilities in Vancomycin-Resistant Staphylococcus aureus” (J Med Chem, 2019).
In brackets after ≈: the same amount, converted by molar mass. Activity calls are given as the source filed them. The calls are words filed in the database; no cut-off is given here.

Key:
[1] = L-cysteine reactivity in pH 7.4 phosphate buffer at 100 uM preincubated for 1 hr followed by mono-bromobimane addition and measured after 30 mins by fluorescence based competition assay
Staphylococcus aureus [2] = assay: Binding affinity to Staphylococcus aureus ATCC 29213 Thioredoxin at 10 uM in presence of 9-(Pent-4-yn-1-yl)-1a,10a-dihydro-2H-oxireno[2',3':4,5]-benzo[1,2-a]carbazole-2,10(9H)-dione after 1 hr by biotin-azide fluorescence dependent LC-MS/MS-based ABPP assay
Method in brief: (§1)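 Competitive LC–MS/MS ABPP on S. aureus soluble proteome. Pretreatment 1 h with DMSO, compound (10 μM), comparator (10 μM) or iodoacetamide (10 mM). Chase with alkyne probe (10 μM, 1 h), then Cu-catalysed click with biotin-azide and LC–MS/MS. Targets were proteins at ratio ≤0.1 versus DMSO in the compound and IAM groups and ~1 in the comparator group.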

Staphylococcus aureus [3] = assay: Binding affinity to Staphylococcus aureus ATCC 29213 HxlR family transcriptional regulator at 10 uM in presence of 9-(Pent-4-yn-1-yl)-1a,10a-dihydro-2H-oxireno[2',3':4,5]-benzo[1,2-a]carbazole-2,10(9H)-dione after 1 hr by biotin-azide fluorescence dependent LC-MS/MS-based ABPP assay; method in brief: as §1
Erythrocyte = assay: Toxicity in human erythrocytes assessed as induction of hemolysis at 100 ug/ml incubated under shaking condition for 1 hr by spectrophotometric method; type: cell-based
[4] = L-cysteine reactivity in pH 7.4 phosphate buffer assessed as pseudo first order rate constant at 100 uM measured at 10 mins time interval up to 60 mins by HPLC analysis
[5] = molecular target: T1, 2-dehydropantoate 2-reductase (Staphylococcus aureus) (UniProt A0A0J9X283); assay: Binding affinity to Staphylococcus aureus ATCC 29213 2-dehydropantoate 2-reductase at 10 uM in presence of 9-(Pent-4-yn-1-yl)-1a,10a-dihydro-2H-oxireno[2',3':4,5]-benzo[1,2-a]carbazole-2,10(9H)-dione after 1 hr by biotin-azide fluorescence dependent LC-MS/MS-based ABPP assay; method in brief: as §1
T1 sequence (whole entry): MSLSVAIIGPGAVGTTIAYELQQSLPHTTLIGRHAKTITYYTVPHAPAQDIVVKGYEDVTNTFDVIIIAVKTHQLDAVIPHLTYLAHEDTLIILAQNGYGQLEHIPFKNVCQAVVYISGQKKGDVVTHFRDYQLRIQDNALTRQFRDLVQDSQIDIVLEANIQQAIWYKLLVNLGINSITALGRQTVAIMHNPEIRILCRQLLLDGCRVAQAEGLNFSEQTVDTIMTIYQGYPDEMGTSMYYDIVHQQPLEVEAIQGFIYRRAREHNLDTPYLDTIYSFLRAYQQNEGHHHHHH

Acinetobacter baumannii = assay: Antibacterial activity against Acinetobacter baumannii BAA-1605 after 16 to 18 hrs by CLSI M07-A10 protocol based dilution method; type: functional
Klebsiella pneumoniae = assay: Antibacterial activity against Klebsiella pneumoniae ATCC BAA-1705 after 16 to 18 hrs by CLSI M07-A10 protocol based dilution method; type: functional
Staphylococcus aureus [6] = assay: Binding affinity to Staphylococcus aureus ATCC 29213 MEP-cytidylyltransferase at 10 uM in presence of 9-(Pent-4-yn-1-yl)-1a,10a-dihydro-2H-oxireno[2',3':4,5]-benzo[1,2-a]carbazole-2,10(9H)-dione after 1 hr by biotin-azide fluorescence dependent LC-MS/MS-based ABPP assay; method in brief: as §1
Staphylococcus aureus [7] = assay: Antibacterial activity against vancomycin-resistant Staphylococcus aureus HIP14300 after 16 to 18 hrs by CLSI M07-A10 protocol based dilution method; type: functional
Staphylococcus aureus [8] = assay: Bactericidal activity against Staphylococcus aureus ATCC 29213 at 1 to 10 times MIC preincubated up to 24 hrs under shaking condition followed by bacterial plating on Tryptic Soy agar and measured after 18 to 20 hrs by time kill assay; type: functional, organism-based
Staphylococcus aureus [9] = assay: Antibacterial activity against vancomycin-resistant Staphylococcus aureus SA-71080 after 16 to 18 hrs by CLSI M07-A10 protocol based dilution method; type: functional
Staphylococcus aureus [10] = assay: Binding affinity to Staphylococcus aureus ATCC 29213 Catabolite control protein A at 10 uM in presence of 9-(Pent-4-yn-1-yl)-1a,10a-dihydro-2H-oxireno[2',3':4,5]-benzo[1,2-a]carbazole-2,10(9H)-dione after 1 hr by biotin-azide fluorescence dependent LC-MS/MS-based ABPP assay; method in brief: as §1
[11] = molecular target: T2, Arsenate reductase (Staphylococcus aureus) (UniProt P0A006); assay: Binding affinity to Staphylococcus aureus ATCC 29213 Arsenate reductase at 10 uM in presence of 9-(Pent-4-yn-1-yl)-1a,10a-dihydro-2H-oxireno[2',3':4,5]-benzo[1,2-a]carbazole-2,10(9H)-dione after 1 hr by biotin-azide fluorescence dependent LC-MS/MS-based ABPP assay; method in brief: as §1
T2 sequence (whole entry): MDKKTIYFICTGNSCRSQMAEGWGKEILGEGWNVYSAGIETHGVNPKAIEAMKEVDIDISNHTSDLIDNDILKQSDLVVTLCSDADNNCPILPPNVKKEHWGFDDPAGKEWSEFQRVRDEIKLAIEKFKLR

## CC(C)n1c2ccccc2c2ccc3c(c21)C(=O)C1OC1C3=O (centres undefined)
[1]
  Activity: Active
Staphylococcus aureus [2]
  Activity: Active
Staphylococcus aureus [3]
  Activity: Active
Erythrocyte
  Activity: Non-Toxic
[4]
  K: 7.54 ×10⁻² /min
[5]
  Activity: Active
Acinetobacter baumannii
  MIC: 64 µg/mL (≈ 210 µM)
Klebsiella pneumoniae
  MIC: 64 µg/mL (≈ 210 µM)
Staphylococcus aureus [6]
  Activity: Active
Staphylococcus aureus [7]
  MIC: 0.5 µg/mL (≈ 1.64 µM)
Staphylococcus aureus [8]
  Activity: Active
Staphylococcus aureus [9]
  MIC: 0.5 µg/mL (≈ 1.64 µM)
Staphylococcus aureus [10]
  Activity: Active
[11]
  Activity: Active
